H9c2 TAG inh: inhibitors of triacylglycerol accumulation, primary screen, cell-based, uHTS, fluorescence, H9c2; H9c2 cells, Nile Red lipid (TAG) fluorescence; cells loaded with 200 µM oleic acid; inhibition, % at 12.5 µM; hit rate 0.66% among 230,000; AID 651582, 2012;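 active = pattern-corrected inhibition of lipid staining of at least 50% with the nuclear-stain viability signal not falling by more than 50%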;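 note: 0% = DMSO wells and 100% = triacsin C control wells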
aDG glyco act: activators of alpha-DG glycosylation, primary screen, uHTS, Pro5-aDG cells, AlphaScreen; alpha-DG glycosylation AlphaScreen (IIH6); 0% Pro5, 100% B10-LARGE cell signal; hit rate 0.22% among 360,000; activation, % at 10 µM;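 active = activation of at least 8% versus controls, or a plate z-score of at least 8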;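 note: Pro5 are CHO cells carrying HIG-tagged alpha-DG that lacks glycosylation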
TbMetRS inhib: T. brucei MetRS inhibitors, primary screen, biochemical, luminescence; methionyl-tRNA synthetase (Trypanosoma brucei brucei); purified T. brucei MetRS, ATP depletion, Kinase-Glo luminescence; inhibition, % at 11.9 µM; hit rate 0.4% among 360,000; AID 624268, 2012;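 active = inhibition above a per-plate cutoff of the control wells' mean inhibition plus 3 SD, cut at about 5.5% in these data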;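 note: 0% = DMSO wells median and 100% = median of wells with control inhibitor compound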
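Material: parasite MetRS enzyme / Replication: singlicate, one well per compound / Signal: luminescence of leftover ATP / Schedule: 2 h aminoacylation at 25 °C after 15 min preincubation / Medium: HEPES-MgCl2-KCl buffer plus DTT, spermine, BSA, pyrophosphatase / Doses: 11.9 µM single point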
NTR1 ag: agonists of human NTR1, primary screen, imaging, U2OS cells, beta-arrestin-GFP, high content; Neurotensin receptor type 1 (Homo sapiens), P30989; NTR1-U2OS beta-arrestin-GFP spot imaging, agonist mode; activation, % at 20 µM; hit rate 0.17% among 330,000; AID 493036, 2011;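 active = activation at or above 40% of the spot to cytoplasm intensity ratio, with at least 20 cells analyzed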;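 note: 0% = DMSO without peptide and 100% = 100 nM NTR1 peptide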
MC4R antag cAMP: MC4R antagonists of cAMP signaling, primary screen, cell-based, TR-FRET, antagonist arm of biased-ligand search; hit rate 0.48% among 360,000; Melanocortin receptor 4 (Homo sapiens), P32245; inhibition, % at 6.5 µM; MC4R-expressing cells, MTII-stimulated cAMP, LANCE TR-FRET; AID 540295, 2011;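 active = inhibition above its plate's cutoff, the mean of tested wells on that plate plus 3 SD, cut at about 29% in these data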;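 note: 0% = Melanotan II alone and 100% = Melanotan II plus saturating MCL0020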
Target sequence (P32245 whole entry, looked up): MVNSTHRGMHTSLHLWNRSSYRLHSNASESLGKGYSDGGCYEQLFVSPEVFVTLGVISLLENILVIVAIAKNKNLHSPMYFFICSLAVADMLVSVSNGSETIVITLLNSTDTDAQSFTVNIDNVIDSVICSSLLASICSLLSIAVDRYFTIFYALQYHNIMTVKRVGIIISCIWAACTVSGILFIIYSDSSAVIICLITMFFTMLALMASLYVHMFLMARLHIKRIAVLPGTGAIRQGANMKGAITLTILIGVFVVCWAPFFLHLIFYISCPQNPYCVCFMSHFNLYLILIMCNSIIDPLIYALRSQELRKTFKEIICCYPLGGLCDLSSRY
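Assay system: U2OS cells stably expressing human melanocortin 4 receptor (MC4R) / Dosing: 6.5 µM / Timing: compound 30 min, challenge 1 h, detection 1 h / Measured by: Eu-cAMP/anti-cAMP TR-FRET, emission 671 nm / Replicates: singlicate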
MC4R ag barr: MC4R agonists recruiting beta-arrestin, primary screen, cell-based, luminescence, agonist arm of biased-ligand search | Melanocortin receptor 4 (Homo sapiens), P32245 | U2OS MC4R beta-arrestin complementation; percent of melanotan II response, DMSO zero | activation, % at 8.9 µM | hit rate 0.98% among 360,000;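 active = activation above a per-plate cutoff, the mean activation of sample wells on that plate plus 3 SD, cut at about 8% in these data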
Tb MetRS conf: T. brucei MetRS inhibitors, confirmation, biochemical, luminescence. shares compounds with TbMetRS inhib. T. brucei MetRS enzyme, luminescence (ATP depletion). inhibition, % at 11.9 µM. hit rate 93% among 1,400. AID 624412, 2012; in the data active = inhibition above about 7%
Jurkat cytotox: Jurkat T cell cytotoxicity, cytotoxicity control for T. brucei MetRS inhibitor project, luminescence, high throughput | hit rate 12% among 1,400 | Jurkat cells viability, ATP luminescence | inhibition, % at 8.3 µM | shares compounds with TbMetRS inhib; in the data active = inhibition above about 15%;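 note: 0% = vehicle and 100% = reference inhibitor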
TbMetRS FP orth: T. brucei MetRS inhibitors, orthogonal assay for T. brucei MetRS inhibitor project, biochemical, fluorescence polarization | AID 651607, 2012 | shares compounds with TbMetRS inhib | inhibition, % at 11.9 µM | hit rate 44% among 1,400 | purified T. brucei MetRS; in the data active = inhibition above about 17%;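 note: 0% = vehicle wells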
The depositor's hits bear a star; · = no result shown. The list is not random: actives were taken first. Their share in the collection is about 2.4%.

SMILES	H9c2 TAG inh	aDG glyco act	TbMetRS inhib	NTR1 ag	MC4R antag cAMP	MC4R ag barr	Tb MetRS conf	Jurkat cytotox	TbMetRS FP orth
O=C1NC[C@@H](CCCCN2C[C@H](Cc3ccc(O)cc3)N(CCc3ccc(O)cc3)C(=O)C2=O)N(Cc2ccccc2)C1=O	·	0	0	·	·	·	·	·	·
Clc1ccc(OCc2nnc3n2CCCCC3)c(Cl)c1	4	0	16*	1	-1	3	36*	0	18*
CCOC(=O)CNC(=O)N1CCC(CCC(=O)N(C)Cc2ccccc2)CC1	-1	0	5.7*	-1	4	0	3	-7	-3
OC(COc1ccc(Cl)cc1Cl)Cn1ccnc1 (configuration not stated)	·	0	6.0*	0	1	-2	14*	-1	4
CN1CCN(c2ncnc3c2ncn3[C@H]2CN(Cc3cccnc3)C[C@@H](CO)O2)CC1	10	0	0	·	4	0	·	·	·
Cc1cccc(CSCCNC(=O)Nc2ccccc2)c1	-3	0	15*	-1	26	2	24*	-5	14
CCN(CC)CCN(C)C(c1cc2ccccc2o1)c1nnnn1C(C)(C)C (configuration not stated)	·	0	-1	·	·	·	·	·	·
N=c1sccn1CC(=O)NCCc1ccc(Cl)cc1Cl	12	0	16*	-1	-8	-2	42*	-5	10
COc1ccc(-n2c(SCC(=O)Nc3ccc(Cl)cc3)nc(O)c(Cc3ccccc3)c2=O)cc1	14	0	47*	2	0	-1	70*	-10	35*
O=C(C[C@@H]1CC[C@@H]2[C@H](COC[C@H](O)CN2S(=O)(=O)c2ccccc2)O1)Nc1ccccc1	·	0	0	·	·	·	·	·	·
CCCCC1CC2=C(C(=O)OC(C)(C)O2)C(c2ccc(Cl)cc2)O1 (configuration not stated)	·	0	-1	·	·	·	·	·	·
N#Cc1ccccc1CSc1nc2ncc(Br)cc2[nH]1	2	0	8.3*	-1	1	-1	37*	-5	17*
O=C(CSc1n[nH]c(-c2ccc(Br)cc2)n1)NC1CCCC1	-16	0	12*	-2	12	2	41*	1	14
O=C(/C=C/c1ccc(Br)cc1)NC(=O)c1ccccc1O	-4	0	7.2*	3	14	-2	8.8*	-3	4
O=C(CSc1ncnc2ccccc12)Nc1ccc2c(c1)OCCO2	-7	0	-1	0	4	-3	·	·	·
O=C(NCCNc1ccc([N+](=O)[O-])cc1)c1ccccc1Cl	-2	0	0	·	1	0	·	·	·
Cc1nc2ccccc2n(CC(=O)Nc2cc(Cl)cc(Cl)c2)c1=O	8	1	5.8*	0	4	-2	11*	-4	7
COc1cncc(C#Cc2ccccn2)c1	·	0	-1	·	·	·	·	·	·
O=C(CSc1nc2ccc(Cl)cc2[nH]1)NC1CCCC1	-9	0	14*	0	-1	-2	33*	1	14
OC(c1cc(F)cc(Cl)c1)c1ncc(-c2ccccc2Cl)[nH]1 (configuration not stated)	-17	0	24*	·	-2	-2	58*	4	24*
COCCCn1cc(CN2CC(N3CCN(CCO)CC3)CS2(=O)=O)nn1 (configuration not stated)	·	0	-1	·	·	·	·	·	·
COc1cccc(CNC(=O)CSc2nnc3c(n2)[nH]c2ccccc23)c1	·	0	20*	-1	-3	-2	64*	5	35*
CCN(CC(=O)Nc1c(F)cccc1F)C(=O)c1ccc2c(c1)NC(=O)C(C)S2 (configuration not stated)	15	0	0	0	-1	1	·	·	·
Cc1ccsc1CNC(=O)C1(C)CCN1C(C)C (configuration not stated)	10	0	0	·	-4	-1	·	·	·
O=S1(=O)C[C@H](N2CCN(CCO)CC2)[C@@H](COCc2ccccc2)N1	·	0	1	·	·	·	·	·	·
SMILES	H9c2 TAG inh	aDG glyco act	TbMetRS inhib	NTR1 ag	MC4R antag cAMP	MC4R ag barr	Tb MetRS conf	Jurkat cytotox	TbMetRS FP orth
CCOC(=O)c1nnn(CC(=O)NC(=O)Nc2ccccc2)c1C(=O)OCC	-5	0	7.3*	5	21	-2	20*	-8	6
O=C(OCC(=O)N1N=C(c2ccc(Cl)cc2)CC1c1ccco1)c1ccco1 (configuration not stated)	14	1	0	4	8	0	·	·	·
O=C1NC(=O)C(c2cccs2)(c2cccs2)N1	·	0	0	2	3	0	·	·	·
O=C(CSc1ccc(-c2nc3ccccc3[nH]2)cn1)Nc1ccc(S(=O)(=O)N2CCCC2)cc1	·	0	30*	2	4	1	33*	8	31*
CCCc1nc2oc3c(Cl)ncnc3c2c2c1CCCC2	2	0	0	4	18	-1	·	·	·
Cc1cccc(-c2ccc([N+](=O)[O-])cc2CN2CCN(c3ncc(Cc4ccccc4)cn3)CC2)c1	·	0	0	·	·	·	·	·	·
O=C(CCCSc1nc2ccccc2[nH]1)NCc1ccc(Cl)cc1	·	0	43*	0	2	-1	68*	-5	30*
O=C(CSc1nc2ncc(Cl)cc2[nH]1)NC1CCS(=O)(=O)C1 (configuration not stated)	-10	0	6.2*	-1	2	0	22*	-7	5
CC(C)(C)C(=O)CSc1nc2ncc(Br)cc2[nH]1	17	0	7.5*	2	0	0	18*	-1	7
CCCCN(C=O)c1c(CC)nc2c(OCc3ccc(Cl)cc3)cccn12	-8	0	0	·	6	-2	·	·	·
CC(=O)Nc1ccc(S(=O)(=O)N2CCN=C2SCc2ccc(F)cc2)cc1	·	1	0	-1	0	-2	·	·	·

Screens deposited in PubChem BioAssay by several laboratories.
